High-throughput results deposited in PubChem by Johns Hopkins Ion Channel Center.
Only some compounds are listed: those with a hit (about 3.8% of all), similar ones and a draw of the others.
KCNK3 inh – human KCNK3 channel inhibition, primary screen; O14649; CHO-KCNK3 thallium flux, FluxOR fluorescence; stronger effect = lower value; B-score at 10 µM; hit rate 0.84% among 340,000; AID 602410;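 active = B-score under library mean minus 4 SD, starting fluorescence ratio at most library mean plus 5 SD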;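 also: more negative B-score means stronger inhibition of thallium flux through KCNK3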
KCNQ1 pot – potentiators or activators of human KCNQ1 potassium channel; CHO-K1 KCNQ1, thallium flux FluxOR fluorescence; stronger effect = higher value; B-score at 10 µM; hit rate 0.35% among 310,000; AID 2648;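 active = fluorescence ratio B-score, a plate-corrected score, at least three library SD, with initial intensity B-score within 5 SD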
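Material: CHO-K1 cells stably expressing KCNQ1. Medium: assay buffer for compound exposure, DMSO matched across wells. Reagent: K+/Tl+ depolarizing stimulus. Compound dosing: single-concentration screen. Times: 37 °C overnight plating, 90-min dark dye load, 20-min compound pretreatment. Technique: FluxOR Tl+ flux fluorescence.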
KCNQ1 block – inhibitors of human KCNQ1 potassium channel. P51787. CHO-K1 KCNQ1, FluxOR thallium flux fluorescence; stronger effect = higher value. B-score at 10 µM. hit rate 1.3% among 310,000;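 active = compounds whose thallium flux B-score, printed positive for inhibition, exceeds three library SD while starting fluorescence stays within three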;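 also: channel opened by potassium depolarization with thallium stimulus after 20 min compound exposure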
hERG rescue – compounds protecting human hERG from proarrhythmic drug block | AID 1511 | activation (rescue from dofetilide block), less the hit threshold, % at 10 µM | Q12809 | hit rate 0.51% among 310,000 | CHO-hERG, FluxOR thallium flux, dofetilide IC70 present;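 active = activation above the mean of controls blocked by dofetilide plus 5 SD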;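 also: thallium influx through hERG after potassium depolarization seen as dye fluorescence rise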
Target sequence (Q12809 whole entry, looked up): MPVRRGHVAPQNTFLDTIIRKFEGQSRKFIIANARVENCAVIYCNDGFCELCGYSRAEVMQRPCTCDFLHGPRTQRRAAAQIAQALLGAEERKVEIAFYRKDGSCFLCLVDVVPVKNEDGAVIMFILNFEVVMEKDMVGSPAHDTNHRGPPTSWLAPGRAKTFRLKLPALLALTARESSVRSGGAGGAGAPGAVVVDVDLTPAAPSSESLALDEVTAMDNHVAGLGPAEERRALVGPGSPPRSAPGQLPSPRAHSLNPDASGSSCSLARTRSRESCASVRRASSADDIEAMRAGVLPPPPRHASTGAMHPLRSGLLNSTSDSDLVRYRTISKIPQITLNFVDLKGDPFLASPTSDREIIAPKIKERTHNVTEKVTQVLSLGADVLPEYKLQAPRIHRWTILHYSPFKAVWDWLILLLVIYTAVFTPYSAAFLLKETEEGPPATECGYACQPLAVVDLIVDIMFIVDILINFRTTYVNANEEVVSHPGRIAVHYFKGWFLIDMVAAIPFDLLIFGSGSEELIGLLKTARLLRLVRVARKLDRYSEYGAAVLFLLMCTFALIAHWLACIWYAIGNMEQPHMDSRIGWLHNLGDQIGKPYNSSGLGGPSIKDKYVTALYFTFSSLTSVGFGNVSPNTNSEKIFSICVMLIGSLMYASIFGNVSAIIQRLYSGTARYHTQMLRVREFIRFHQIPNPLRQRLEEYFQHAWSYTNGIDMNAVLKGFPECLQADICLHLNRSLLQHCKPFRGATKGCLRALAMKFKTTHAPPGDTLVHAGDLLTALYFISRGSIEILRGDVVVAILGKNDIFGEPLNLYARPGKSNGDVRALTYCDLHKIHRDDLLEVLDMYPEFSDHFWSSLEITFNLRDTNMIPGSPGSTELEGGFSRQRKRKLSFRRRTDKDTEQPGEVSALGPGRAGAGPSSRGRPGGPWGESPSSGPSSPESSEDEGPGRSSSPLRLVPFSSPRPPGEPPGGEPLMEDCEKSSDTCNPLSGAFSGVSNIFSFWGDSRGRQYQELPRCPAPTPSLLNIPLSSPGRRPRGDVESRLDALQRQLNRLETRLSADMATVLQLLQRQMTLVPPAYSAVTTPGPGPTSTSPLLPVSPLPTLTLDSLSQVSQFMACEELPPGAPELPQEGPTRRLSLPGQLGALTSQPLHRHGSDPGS
KCNK9 block – inhibitors of human KCNK9 two-pore domain potassium channel. Q9NPC2. HEK293 KCNK9, FluxOR thallium flux fluorescence; stronger effect = lower value. B-score at 10 µM. hit rate 1.2% among 310,000. AID 488922;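 active = ratio B-score over 3 SD below the library mean, with starting fluorescence within 5 SD of its mean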;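 also: negative B-score means less thallium flux so channel inhibition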
Kir21 inh – blocks the mouse Kir2.1 inward-rectifier potassium channel; P35561; HEK293-Kir2.1, FluxOR thallium flux fluorescence; stronger effect = lower value; B-score at 10 µM; hit rate 0.85% among 310,000;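 active = fluorescence ratio B-score at or below minus 3 SD of library scores, with starting-brightness B-score within 2 SD, cut at about -4.2 in these data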;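 also: channel flux triggered by added potassium and thallium sulfate stimulus; B-score of peak minus minimum fluorescence over baseline after thallium stimulus; more negative B-score means stronger Kir2.1 block with less thallium influx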
KCNK9 block conf – confirmation of human KCNK9 potassium channel inhibitors; shares compounds with KCNK9 block; hit rate 43% among 4,900; inhibition, % at 10 µM; HEK293 KCNK9 cells, FluxOR thallium flux fluorescence;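 active = thallium signal inhibited by more than 5 SD of the compound-free buffer control wells, on both duplicate plates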;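 also: 0% = assay buffer control wells without compound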
Kir21 sel – mouse Kir2.1 off-target activity of KCNK9 modulators. shares compounds with KCNK9 block. Kir2.1 cells, FluxOR thallium flux fluorescence. inhibition, % at 10 µM. hit rate 4% among 4,900. AID 492993;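 active = thallium signal drop more than 5 SD beyond the mean of the no-compound control wells, seen in both duplicate plates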;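 also: signal is fluorescence rise after thallium addition divided by baseline fluorescence; plate controls were assay buffer only for no effect and full block by chlorpromazine control for full effect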
HEK293 Tl ctr – non-induced cell nonspecific activity of KCNK9 modulators. shares compounds with KCNK9 block. inhibition, % at 10 µM. non-induced KCNK9-HEK293, FluxOR thallium flux. hit rate 40% among 4,900;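 active = thallium signal drop beyond 5 SD of the untreated control mean, on both duplicate plates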;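 also: plate controls were buffer only IC0 wells for no effect and SID17386958 at its maximal inhibitory level for full effect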
Starred values were filed as active, the others as inactive; i = inactive; / = no result shown.

SMILES	KCNK3 inh	KCNQ1 pot	KCNQ1 block	hERG rescue	KCNK9 block	Kir21 inh	KCNK9 block conf	Kir21 sel	HEK293 Tl ctr
CCN(c1ccccc1)S(=O)(=O)c1ccc(Cl)c(C(=O)NC2CCN(Cc3ccccc3)CC2)c1	i	/	/	/	/	/	/	/	/
O=C(NC12CC3CC(CC(C3)C1)C2)c1ccccc1	i	i	i	-9	i	-1.6	/	/	/
C/C(=N\N=C(N)N)c1cccc(Cl)c1	i	i	i	-4	i	-2.6	/	/	/
Cc1nnc(SCC(=O)Nc2ncc(S(=O)(=O)c3ccc([N+](=O)[O-])cc3)s2)s1	i	i	i	-5	i	0.39	/	/	/
Cc1cccc(C(=O)NC(=S)Nc2cccc3nc(C)ccc23)c1	i	i	i	-7	i	-0.28	i	i	i
COc1ccccc1CCNC(=O)C(=O)NCC1CCCN1S(=O)(=O)c1ccccc1 (stereo not drawn)	i	i	i	-16	i	0.53	/	/	/
CCN(CC)c1ccc(-c2nn3c(-c4ccccc4OC)nnc3s2)cc1	i	i	i	-16	-14*	0.25	43%*	i	i
O=C(Nc1ccccc1)OCCCc1ccccc1	i	i	i	-8	i	1.4	i	i	i
O=C(c1cc(COc2ccc(F)cc2F)on1)N1CC[C@@H]2CCCC[C@H]2C1	i	i	i	-13	i	-0.09	i	i	i
Cc1ccc(C2CC2c2n[nH]c(=S)n2-c2ccc(C)cc2)cc1 (stereo not drawn)	i	i	i	-8	i	-0.86	i	i	i
Cc1nnc(SCC(=O)NC2CCCCCC2)n1N	i	/	/	/	/	/	/	/	/
Cc1ccc(N2CCN(S(=O)(=O)c3ccc(Cl)s3)CC2C)cc1 (stereo not drawn)	i	i	i	-9	i	-0.09	i	i	i
COc1ccc([C@]2(C(C)C)ON(c3ccccc3C(F)(F)F)C2=O)cc1	i	/	/	/	/	/	/	/	/
COc1cccc(C(=O)NC(C)c2ccc(-c3ccccc3)cc2)c1OC (stereo not drawn)	i	i	i	-8	i	0.21	i	i	i
CCn1c(NCc2ccccc2NS(=O)(=O)c2ccc(C)cc2)nc2ccccc21	i	i	i	-7	i	0.02	/	/	/
CN(CC(=O)Nc1ccc(Cl)c(C(F)(F)F)c1)C(=O)CCN1C(=O)C2CC=CCC2C1=O (stereo not drawn)	i	i	i	-12	i	1.1	/	/	/
CCC(=O)N(CCC(Cc1ccccc1)c1ccc2c(c1)OCO2)Cc1ccccc1F (stereo not drawn)	i	i	9*	-11	-13*	2.5	65%*	i	32%*
CCOC(=O)C1=CN(CC)S(=O)(=O)NC1c1cccc(OC)c1 (stereo not drawn)	i	/	/	/	/	/	/	/	/
Cc1ccc(C)c(NC(=O)c2nc(-c3ccccc3)n(-c3ccccc3)n2)c1	i	i	i	-11	i	0.24	/	/	/
CCOC(=O)C1=C(COC(=O)COc2ccc(C(=O)CC)cc2)NC(=O)NC1C (stereo not drawn)	i	i	i	-22	i	-0.26	/	/	/
CCOC(=O)c1c(NC(=S)Nc2ccccc2)sc2c1CC(C)(C)SC2	i	i	8*	-2	-9.1*	0.03	i	i	33%*
O=C(CSc1nnnn1-c1ccccc1)NCCCN1CCCC1=O	i	/	/	/	/	/	/	/	/
CCOC(=O)C1(CC2CC2)CCN(Cc2cn(C)c3ccccc23)CC1	i	i	i	-6	i	-2.6	i	i	i
Cc1cccc(NCc2ccc(O)c3ncccc23)c1C	i	i	i	-10	i	0.55	/	/	/
COc1cccc(Nc2nc(-c3ccc4c(c3)OCCO4)cs2)c1	i	i	i	-8	i	-0.06	i	i	i
SMILES	KCNK3 inh	KCNQ1 pot	KCNQ1 block	hERG rescue	KCNK9 block	Kir21 inh	KCNK9 block conf	Kir21 sel	HEK293 Tl ctr
CCOC(=O)Cn1cc(C#N)c2cccc(CC)c21	i	i	i	-27	i	0.73	/	/	/
COc1ccccc1C(CC(=O)c1ccccc1)CC(=O)c1ccccc1	i	i	i	-11	-8.6*	0.18	30%*	i	31%*
C(#Cc1ccccc1)CN1CCN(c2ccccn2)CC1	i	i	i	-5	i	3.8	i	i	i
CCC1=NN2C(=N)/C(=C\c3cccn3-c3cccc(Cl)c3)C(=O)N=C2S1	i	i	i	-5	i	-0.87	i	i	i
C=CCn1c(SCC(=O)Nc2ccccc2C)nc2sc(C)c(C)c2c1=O	i	i	i	-1	i	0.24	/	/	/
O=C(O)/C=C/c1cn(-c2ccccc2)nc1-c1cccc([N+](=O)[O-])c1	i	i	i	-5	i	0.84	/	/	/
Cc1cnc(C(=O)NNC(=O)c2ccc(Br)cc2)cn1	i	i	i	-13	i	4.3	/	/	/
O=C(O)c1ccccc1N/N=C/c1cc(Br)cc(Br)c1O	i	i	6*	-13	i	-0.77	i	i	i
Fc1ccccc1C1CCN(Cc2nc(COc3ccccc3)no2)C1 (stereo not drawn)	i	i	i	-16	i	0.05	i	i	i
CCN(CC)c1ccc(/C=N/N2CCN(Cc3ccc(C)cc3C)CC2)c(O)c1	i	i	i	-11	i	-0.09	i	i	i
CC(=O)c1cc2c(cc1NC(=O)CN1CCC(Cc3ccccc3)CC1)OCO2	i	i	i	-11	i	1.7	i	i	i
CCOC(=O)c1c(NC(=O)CSc2nnc(-c3ccc(OC)cc3)o2)sc2c1CCC2	i	i	i	-12	i	0.14	i	i	i
